Calls of active or inactive are those of the source.
Columns and labels:
[1] = test system: Trypanosoma brucei brucei; assay: Inhibition of mitochondrion topoisomerase 1A in Trypanosoma brucei brucei MiTat 1.2 strain 427 bloodstream assessed as protection of linerarizd minicircle from exonuclase 3 at 63 uM
In short: (§1)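 Cells were treated 1 h at 37°C, lysed with SDS, and digested with proteinase K and RNase. DNA was phenol-extracted, precipitated and cleaned up. It was then digested with λ exonuclease (glycine-KOH pH 9.4, MgCl2, BSA) or exonuclease III (Bis-Tris-propane pH 7.0, MgCl2, DTT) for 30 min at 37°C. HindIII-linearized pBluescript served as internal control. Minicircles were detected by Southern blot.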

[2] = test system: Trypanosoma brucei brucei; assay: Antitrypanosomal activity against Trypanosoma brucei brucei MiTat 1.2 strain 427 bloodstream assessed as decrease in topoisomerase 2mt level at 0-120 uM; format: functional, organism-based
In short: (§2)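 Western band depletion: 1.2 × 10^7 cells in medium were exposed to compound for 30 min at 37°C. A portion taken just before lysis was lysed in SDS/DTT sample buffer and run on SDS-PAGE. Blots were probed for c-Myc-tagged topoisomerase IAmt (anti-c-Myc) and for topoisomerase IImt (specific antiserum), with enolase as loading control. Free enzyme was quantitated densitometrically.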

Nucleic Acid = assay: Binding affinity to plasmid DNA assessed as DNA unwinding in presence of vaccinia virus topoisomerase 1B by electrophoresis; format: nucleic-acid assay
In short: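 Supercoiled pBluescript, or pBluescript pre-relaxed with E. coli topoisomerase IA (250 ng), was exposed to a range of compound concentrations in 50 mM Tris HCl pH 7.5, 50 mM NaCl, 5 mM MgCl2. Then 1 pM vaccinia topoisomerase IB was added (1 h, 37°C). Reactions were SDS-quenched, run on 1% agarose in Tris-borate-EDTA, and stained with ethidium bromide.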

[3] = test system: Trypanosoma brucei brucei; assay: Inhibition of mitochondrion topoisomerase 1A in Trypanosoma brucei brucei MiTat 1.2 strain 427 bloodstream assessed as protection of linerarizd minicircle from lambda exonuclase at 63 uM; in short: as §1
[4] = test system: Trypanosoma brucei brucei; assay: Antitrypanosomal activity against Trypanosoma brucei brucei MiTat 1.2 strain 427 bloodstream assessed as decrease in topoisomerase 2mt level at 0-100 uM; format: functional, organism-based; in short: as §2
[5] = test system: Trypanosoma brucei brucei; assay: Inhibition of mitochondrion topoisomerase 1A in Trypanosoma brucei brucei MiTat 1.2 strain 427 bloodstream assessed as increase in protein-sensitive linear DNA forms at 60-100 uM
In short: (§3)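 Free minicircle profiles: 1.2 × 10^7 cells were exposed to compound for 30 min at 37°C. Cells were lysed in SDS/EDTA buffer with or without proteinase K (2 h, 55°C), then treated with RNase A. DNA was run on 1.5% agarose with ethidium bromide and Southern-blotted with a 32P probe to the conserved 124-bp minicircle sequence. Read by phosphorimaging.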

[6] = test system: Trypanosoma brucei brucei; assay: Inhibition of mitochondrion topoisomerase 1A in Trypanosoma brucei brucei MiTat 1.2 strain 427 bloodstream assessed as protection of linerarizd minicircle from exonuclase 3 at 25.5 uM; in short: as §1
[7] = test system: Trypanosoma brucei brucei; assay: Antitrypanosomal activity against Trypanosoma brucei brucei MiTat 1.2 strain 427 bloodstream assessed as decrease in topoisomerase 1Amt level at 0-120 uM; format: functional, organism-based; in short: as §2
[8] = test system: Trypanosoma brucei brucei; assay: Antitrypanosomal activity against Trypanosoma brucei brucei MiTat 1.2 strain 427 bloodstream by acid phosphatase method; format: functional, organism-based
In short: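 Bloodstream cells at 2 × 10^5/ml were given 2× serial dilutions of compound (final DMSO ≤1%), quadruplicate wells, for 20–24 h at 37°C. Motility was checked microscopically. p-Nitrophenyl phosphate in acetate buffer pH 5.5 with Triton X-100 was added for 5 h at 37°C, then A405 was read. Three runs; EC50 from Emax model fit; outliers removed by Chauvenet's criterion.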

[9] = test system: Trypanosoma brucei brucei; assay: Inhibition of mitochondrion topoisomerase 1A in Trypanosoma brucei brucei MiTat 1.2 strain 427 bloodstream assessed as increase in protein-sensitive linear DNA forms at 0-40 uM; in short: as §3
[10] = test system: Trypanosoma brucei brucei; assay: Inhibition of topoisomerase in Trypanosoma brucei brucei MiTat 1.2 strain 427 bloodstream assessed as enzyme -DNA cleavable complex at 50 uM relative to DMSO
In short: (§4)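 KSDS assay: cells at 10^7/ml in thymidine-free medium were labelled 1 h at 37°C with [3H]thymidine, washed, and treated 30 min at 37°C with DMSO, 500 μM etoposide or compound, in triplicate. Lysates in SDS/EDTA with calf thymus DNA were heated 10 min at 65°C, then KCl-precipitated and washed, and the precipitate was scintillation-counted. Percent trapped DNA = KSDS cpm ÷ TCA-precipitable cpm of untreated cells.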

[11] = test system: Trypanosoma brucei brucei; assay: Inhibition of mitochondrion topoisomerase 1A in Trypanosoma brucei brucei MiTat 1.2 strain 427 bloodstream assessed as protection of linerarizd minicircle from lambda exonuclase at 25.5 uM; in short: as §1
[12] = test system: Trypanosoma brucei brucei; assay: Antitrypanosomal activity against Trypanosoma brucei brucei MiTat 1.2 strain 427 bloodstream assessed as decrease in topoisomerase 1Amt level at 0-100 uM; format: functional, organism-based; in short: as §2
[13] = test system: Trypanosoma brucei brucei; assay: Inhibition of topoisomerase in Trypanosoma brucei brucei MiTat 1.2 strain 427 bloodstream assessed as enzyme-DNA cleavable complex at 50 uM (RvB = 2.2 +/- 0.05%); in short: as §4

Q: What does the source list for `O=c1c2cccc3c2c(nn1CN1CCCCC1)-c1ccccc1-3`?
A: inhibition [1]: Active; Activity [2]: Active; Activity (Nucleic Acid): Dose-dependent effect; inhibition [3]: inactive; Activity [4]: Active; inhibition [5]: inactive; inhibition [6]: Active; Activity [7]: inactive; EC50 [8]: 16.9 µM; inhibition [9]: Active; Ratio [10]: 0.77; inhibition [11]: inactive; Activity [12]: inactive; % DNA in cleavable complexes [13]: 1.7%

Q: With `CN(C)CCc1cc2c(c3c1ccc1ccccc13)OCO2` as the molecule, how does the inhibition [1] read?
A: Active

Q: And the Activity [2]?
A: Active

Q: What about the Activity (Nucleic Acid) of the same molecule?
A: Dose-dependent effect

Q: And the inhibition [3]?
A: inactive

Q: What about the Activity [4] of the same molecule?
A: Active

Q: What about the inhibition [5] of the same molecule?
A: inactive

Q: And the inhibition [6]?
A: Active

Q: What about the Activity [7] of the same molecule?
A: inactive

Q: What about the EC50 [8] of the same molecule?
A: 6.3 µM

Q: And the inhibition [9]?
A: Active

Q: And the Ratio [10]?
A: 0.86

Q: And the inhibition [11]?
A: inactive

Q: What about the Activity [12] of the same molecule?
A: inactive

Q: What about the % DNA in cleavable complexes [13] of the same molecule?
A: 1.9%
